Assay results taken from ChEMBL document CHEMBL3580532, “Deconins A-E: Cuparenic and Mevalonic or Propionic Acid Conjugates from the Basidiomycete Deconica sp. 471” (J Nat Prod, 2015).
Active and inactive are the calls of the source.

Columns and labels:
[1] = system: Schizosaccharomyces pombe; test: Antimicrobial activity against Schizosaccharomyces pombe DSM70572 assessed as inhibition of microbial growth incubated for 24 to 48 hrs by serial dilution assay; type: functional, organism-based
How it was run: (§1)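 Broth serial dilution in MYC medium (1.0% phytone peptone, 1.0% glucose, 50 mM HEPES, pH 7.0). Compound stock (1 mg/mL in MeOH) was dried in the first row, then the yeast was added as a 1:100 inoculum:medium mix. Twofold serial dilutions covered 66.7 to 0.1 μg/mL. Plates were shaken at 600 rpm, 30 °C, for 24–48 h. MIC was the lowest concentration with no visible growth. Blank wells served as negative controls.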

Candida albicans [2] = test: Antimicrobial activity against Candida albicans DSM1665 assessed as inhibition of microbial growth incubated for 24 to 48 hrs by serial dilution assay; type: functional, organism-based; how it was run: as §1
Wickerhamomyces anomalus [3] = test: Antimicrobial activity against Pichia anomala DSM6766 assessed as inhibition of microbial growth incubated for 24 to 48 hrs by serial dilution assay; type: functional, organism-based; how it was run: as §1
Mucor hiemalis [4] = test: Antimicrobial activity against Mucor hiemalis DSM2656 […] assessed as inhibition of microbial growth incubated for 24 to 48 hrs by serial dilution assay; type: functional
How it was run: (§2)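 Yeasts and fungi were tested by serial dilution in MYC medium (1.0% phytone peptone, 1.0% glucose, 50 mM HEPES, pH 7.0). Compound from a 1 mg/mL MeOH stock was dried in row A, then inoculum at 1:100 in medium was added and diluted 1:1 down the plate (66.7 to 0.1 μg/mL). Incubation was 30 °C, 600 rpm shaking, 24−48 h. MIC is the lowest concentration with no visible growth.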

[5] = system: Chromobacterium violaceum; test: Antimicrobial activity against Chromobacterium violaceum DSM30191 assessed as inhibition of microbial growth up to 67 ug/ml incubated for 24 to 48 hrs by serial dilution assay; type: functional, organism-based
How it was run: (§3)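 Broth microdilution in EBS medium (peptone, glucose, meat and yeast extract, 50 mM HEPES, pH 7.0). A 1 mg/mL MeOH stock was dried in the first row, then pathogen diluted 1:100 in medium was added and serially diluted 1:1 (66.7 to 0.1 μg/mL tested). Plates were shaken at 600 rpm, 30 °C, for 24−48 h. MIC is the lowest concentration preventing visible growth; blank wells served as negative control.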

Escherichia coli [6] = test: Antimicrobial activity against Escherichia coli DSM1116 assessed as inhibition of microbial growth up to 67 ug/ml incubated for 24 to 48 hrs by serial dilution assay; type: functional, organism-based; how it was run: as §3
[7] = system: Schizosaccharomyces pombe; test: Antimicrobial activity against Schizosaccharomyces pombe DSM70572 assessed as inhibition of microbial growth up to 67 ug/ml incubated for 24 to 48 hrs by serial dilution assay; type: functional, organism-based; how it was run: as §2
Candida albicans [8] = test: Antimicrobial activity against Candida albicans DSM1665 assessed as inhibition of microbial growth up to 67 ug/ml incubated for 24 to 48 hrs by serial dilution assay; type: functional, organism-based; how it was run: as §2
Wickerhamomyces anomalus [9] = test: Antimicrobial activity against Pichia anomala DSM6766 assessed as inhibition of microbial growth up to 67 ug/ml incubated for 24 to 48 hrs by serial dilution assay; type: functional, organism-based; how it was run: as §2
Mucor hiemalis [10] = test: Antimicrobial activity against Mucor hiemalis DSM2656 […] assessed as inhibition of microbial growth up to 67 ug/ml incubated for 24 to 48 hrs by serial dilution assay; type: functional, organism-based; how it was run: as §2
L929 = test: Cytotoxicity against mouse L929 cells incubated for 5 days by MTT assay; type: cell-based; details: L929, 120 h
How it was run: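 L929 mouse fibroblasts were grown in EBM-2 with 10% FBS at 37 °C under 10% CO₂. Serial dilutions from a 1 mg/mL MeOH stock were added to cell suspension (50 000/mL) and incubated 5 days. Read-out was MTT with absorbance at 590 nm. IC₅₀ (50% growth inhibition versus control) was taken from dose−response curves; methanol was the negative control.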

Bacillus subtilis [11] = test: Antimicrobial activity against Bacillus subtilis DSM10 assessed as inhibition of microbial growth up to 67 ug/ml incubated for 24 to 48 hrs by serial dilution assay; type: functional, organism-based; how it was run: as §3
Staphylococcus aureus [12] = test: Antimicrobial activity against Staphylococcus aureus DSM346 assessed as inhibition of microbial growth up to 67 ug/ml incubated for 24 to 48 hrs by serial dilution assay; type: functional, organism-based; how it was run: as §3
Micrococcus luteus [13] = test: Antimicrobial activity against Micrococcus luteus DSM1790 assessed as inhibition of microbial growth up to 67 ug/ml incubated for 24 to 48 hrs by serial dilution assay; type: functional, organism-based; how it was run: as §3
Pseudomonas aeruginosa [14] = test: Antimicrobial activity against Pseudomonas aeruginosa DSM50071 assessed as inhibition of microbial growth up to 67 ug/ml incubated for 24 to 48 hrs by serial dilution assay; type: functional, organism-based; how it was run: as §3
Pseudomonas aeruginosa [15] = test: Antimicrobial activity against Pseudomonas aeruginosa DSM50071 assessed as inhibition of microbial growth incubated for 24 to 48 hrs by serial dilution assay; type: functional, organism-based
How it was run: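 Broth serial dilution in EBS medium (0.5% peptone, 0.5% glucose, 0.1% meat extract, 0.1% yeast extract, 50 mM HEPES, pH 7.0). Compound stock (1 mg/mL in MeOH) was dried in the first row, then the bacterium was added as a 1:100 inoculum:medium mix. Twofold dilutions covered 66.7 to 0.1 μg/mL. Plates were shaken at 600 rpm, 30 °C, for 24–48 h. MIC was the lowest concentration with no visible growth.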

Bacillus subtilis [16] = test: Antimicrobial activity against Bacillus subtilis DSM10 assessed as inhibition of microbial growth incubated for 24 to 48 hrs by serial dilution assay; type: functional; how it was run: as §3
Staphylococcus aureus [17] = test: Antimicrobial activity against Staphylococcus aureus DSM346 assessed as inhibition of microbial growth incubated for 24 to 48 hrs by serial dilution assay; type: functional; how it was run: as §3
Micrococcus luteus [18] = test: Antimicrobial activity against Micrococcus luteus DSM1790 assessed as inhibition of microbial growth incubated for 24 to 48 hrs by serial dilution assay; type: functional; how it was run: as §3
[19] = system: Chromobacterium violaceum; test: Antimicrobial activity against Chromobacterium violaceum DSM30191 assessed as inhibition of microbial growth incubated for 24 to 48 hrs by serial dilution assay; type: functional; how it was run: as §3
Escherichia coli [20] = test: Antimicrobial activity against Escherichia coli DSM1116 assessed as inhibition of microbial growth incubated for 24 to 48 hrs by serial dilution assay; type: functional; how it was run: as §3

NYSTATIN
67 µg/mL: MIC (Candida albicans [2]) | MIC (Mucor hiemalis [4])
33.3 µg/mL: MIC [1] | MIC (Wickerhamomyces anomalus [3])

CC1(C)CC(=O)C[C@]1(C)C1=CC=C(C(=O)OCC[C@@](C)(O)CC(=O)O)CC1
> 10 µg/mL: IC50 (L929)
inactive: inhibition [5] | inhibition (Escherichia coli [6]) | inhibition [7] | inhibition (Candida albicans [8]) | inhibition (Wickerhamomyces anomalus [9]) | inhibition (Mucor hiemalis [10]) | inhibition (Bacillus subtilis [11]) | inhibition (Staphylococcus aureus [12]) | inhibition (Micrococcus luteus [13]) | inhibition (Pseudomonas aeruginosa [14])

GENTAMICIN
42 µg/mL: MIC (Pseudomonas aeruginosa [15])

CC1(C)CCC[C@]1(C)c1ccc(C(=O)OCC[C@@](C)(O)CC(=O)O)cc1
67 µg/mL: MIC (Bacillus subtilis [16]) | MIC (Staphylococcus aureus [17]) | MIC (Mucor hiemalis [4])
inactive: inhibition [5] | inhibition (Escherichia coli [6]) | inhibition [7] | inhibition (Candida albicans [8]) | inhibition (Wickerhamomyces anomalus [9]) | inhibition (Micrococcus luteus [13]) | inhibition (Pseudomonas aeruginosa [14])
> 10 µg/mL: IC50 (L929)

CC(O)(COC(=O)c1ccc([C@@]2(C)C[C@H](O)CC2(C)C)cc1)C(=O)O (some centres not stated)
> 10 µg/mL: IC50 (L929)
inactive: inhibition [5] | inhibition (Escherichia coli [6]) | inhibition [7] | inhibition (Candida albicans [8]) | inhibition (Wickerhamomyces anomalus [9]) | inhibition (Mucor hiemalis [10]) | inhibition (Bacillus subtilis [11]) | inhibition (Micrococcus luteus [13]) | inhibition (Pseudomonas aeruginosa [14])
67 µg/mL: MIC (Staphylococcus aureus [17])

CC1(C)[C@@H](O)C(=O)C[C@]1(C)c1ccc(C(=O)O)cc1
inactive: inhibition [5] | inhibition (Escherichia coli [6]) | inhibition [7] | inhibition (Candida albicans [8]) | inhibition (Wickerhamomyces anomalus [9]) | inhibition (Mucor hiemalis [10]) | inhibition (Bacillus subtilis [11]) | inhibition (Staphylococcus aureus [12]) | inhibition (Micrococcus luteus [13]) | inhibition (Pseudomonas aeruginosa [14])
> 10 µg/mL: IC50 (L929)

CN(C)[C@@H]1C(O)=C(C(N)=O)C(=O)[C@@]2(O)C(O)=C3C(=O)c4c(O)cccc4[C@@](C)(O)[C@H]3[C@H](O)[C@@H]12.Cl [OXYTETRACYCLINE HYDROCHLORIDE]
0.42 µg/mL: MIC (Micrococcus luteus [18])
0.83 µg/mL: MIC (Bacillus subtilis [16]) | MIC [19] | MIC (Escherichia coli [20])
0.21 µg/mL: MIC (Staphylococcus aureus [17])

CC1(C)CCC[C@]1(C)c1ccc(C(=O)O)cc1
> 10 µg/mL: IC50 (L929)
inactive: inhibition [5] | inhibition (Escherichia coli [6]) | inhibition [7] | inhibition (Candida albicans [8]) | inhibition (Wickerhamomyces anomalus [9]) | inhibition (Bacillus subtilis [11]) | inhibition (Staphylococcus aureus [12]) | inhibition (Micrococcus luteus [13]) | inhibition (Pseudomonas aeruginosa [14])
67 µg/mL: MIC (Mucor hiemalis [4])

CC1(C)CC(=O)C[C@]1(C)c1ccc(C(=O)OCC[C@@](C)(O)CC(=O)O)cc1
inactive: inhibition [5] | inhibition (Escherichia coli [6]) | inhibition [7] | inhibition (Candida albicans [8]) | inhibition (Wickerhamomyces anomalus [9]) | inhibition (Mucor hiemalis [10]) | inhibition (Bacillus subtilis [11]) | inhibition (Staphylococcus aureus [12]) | inhibition (Micrococcus luteus [13]) | inhibition (Pseudomonas aeruginosa [14])
> 10 µg/mL: IC50 (L929)

CC1(C)CC[C@@H](O)[C@]1(C)c1ccc(C(=O)OCC[C@@](C)(O)CC(=O)O)cc1
inactive: inhibition [5] | inhibition (Escherichia coli [6]) | inhibition [7] | inhibition (Candida albicans [8]) | inhibition (Wickerhamomyces anomalus [9]) | inhibition (Mucor hiemalis [10]) | inhibition (Bacillus subtilis [11]) | inhibition (Micrococcus luteus [13]) | inhibition (Pseudomonas aeruginosa [14])
67 µg/mL: MIC (Staphylococcus aureus [17])
2.8 µg/mL: IC50 (L929)
